Reference: ChEMBL document CHEMBL1806371, “Selenocyanates and diselenides: a new class of potent antileishmanial agents” (Eur J Med Chem, 2011)

What was measured:
Leishmania infantum [1] = assay: Antileishmanial activity against Leishmania infantum MCAN/ES/89/IPZ229/1/89 amastigotes expressing GFP infected in human THP1 cells assessed as reduction in parasite infection rate at 3 uM after 48 hrs by flow cytometry; assay type: functional, THP-1; set-up: scale not given: the % may be the effect or the level left
Jurkat [2] = assay: Cytotoxicity against human Jurkat cells assessed as live cells in neubauer chamber after 24 hrs by trypan blue assay; assay type: cell-based
[3] = Permeability across human Caco2 cells; assay type: ADME, cell-based; conditions: Caco-2, read-out: permeability
[4] = Human intestinal absorption in human; assay type: ADME, organism-based; conditions: read-out: HIA
Method in brief: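 Values are computed, not measured. Human intestinal absorption (%) and Caco-2 permeability (nm/s) were predicted in silico with the PreADMET program.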

Leishmania infantum [5] = assay: Antileishmanial activity against Leishmania infantum MCAN/ES/89/IPZ229/1/89 axenic amastigotes infected in human THP1 cells expressing GFP assessed as complete killing of parasite at 3 uM after 48 hrs by propidium iodide staining based flow cytometry; assay type: functional, THP-1
Leishmania infantum [6] = assay: Antileishmanial activity against Leishmania infantum MCAN/ES/89/IPZ229/1/89 axenic amastigotes infected expressing GFP in human […] cells assessed as axenic parasite killing at 3 uM after 48 hrs by propidium iodide staining based flow cytometry; assay type: functional
THP-1 [7] = assay: Cytotoxicity against human THP1 cells infected with Leishmania infantum MCAN/ES/89/IPZ229/1/89 at 3 uM using propidium iodide staining by fluorescence contrast microscopy; assay type: cell-based; conditions: thp-1, 3 µM
Method in brief: (§1)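 Drug was added to PMA-differentiated THP-1 cells infected with eGFP amastigotes, at 1, 3 and 15 µM, alongside a DMSO control at the highest assay concentration. Propidium iodide was added to a final 5 µg/mL, and cells were examined at once by phase contrast and fluorescence microscopy; PI stains dead cells.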

THP-1 [8] = assay: Cytotoxicity against human THP1 cells infected with Leishmania infantum MCAN/ES/89/IPZ229/1/89 at 3 uM by phase contrast microscopy; assay type: cell-based; conditions: thp-1, 3 µM; method in brief: as §1
THP-1 [9] = assay: Cytotoxicity against human THP1 cells infected with Leishmania infantum MCAN/ES/89/IPZ229/1/89 at 1 uM using propidium iodide staining by fluorescence contrast microscopy; assay type: cell-based; conditions: thp-1, 1 µM; method in brief: as §1
THP-1 [10] = assay: Cytotoxicity against human THP1 cells infected with Leishmania infantum MCAN/ES/89/IPZ229/1/89 at 1 uM by phase contrast microscopy; assay type: cell-based; conditions: thp-1, 1 µM; method in brief: as §1
Jurkat [11] = assay: Cytotoxicity against human Jurkat cells infected with Leishmania infantum MCAN/ES/89/IPZ229/1/89 at 3 uM using propidium iodide staining by fluorescence contrast microscopy; assay type: cell-based
Jurkat [12] = assay: Cytotoxicity against human Jurkat cells infected with Leishmania infantum MCAN/ES/89/IPZ229/1/89 at 3 uM by phase contrast microscopy; assay type: cell-based
Jurkat [13] = assay: Cytotoxicity against human Jurkat cells infected with Leishmania infantum MCAN/ES/89/IPZ229/1/89 at 1 uM using propidium iodide staining by fluorescence contrast microscopy; assay type: cell-based
Jurkat [14] = assay: Cytotoxicity against human Jurkat cells infected with Leishmania infantum MCAN/ES/89/IPZ229/1/89 at 1 uM by phase contrast microscopy; assay type: cell-based
Leishmania infantum [15] = assay: Antileishmanial activity against Leishmania infantum MCAN/ES/89/IPZ229/1/89 amastigotes expressing GFP infected in human THP1 cells assessed as parasite infected cells after 48 hrs by flow cytometry (reference value: 35%); assay type: functional, THP-1
[16] = Selectivity ratio, ratio of IC50 for human THP1 cells to IC50 for Leishmania infantum MCAN/ES/89/IPZ229/1/89 amastigotes; assay type: ADME, cell-based; conditions: THP-1 cells, read-out: Ratio IC50
Method in brief: (§2)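 Selectivity index is IC50 against Jurkat or THP-1 cells divided by IC50 against L. infantum amastigotes. Host cells were treated in log phase at 4×10^5 cells/mL for 24 h at 37 °C, 5% CO2, at 0.08, 0.4, 2.0, 10.0 and 50.0 μM. Viability was measured by flow cytometry with propidium iodide exclusion.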

[17] = Selectivity ratio, ratio of IC50 for human Jurkat cells to IC50 for Leishmania infantum MCAN/ES/89/IPZ229/1/89 amastigotes; assay type: ADME, cell-based; conditions: read-out: Ratio IC50; method in brief: as §2
Leishmania infantum [18] = assay: Antileishmanial activity against Leishmania infantum MCAN/ES/89/IPZ229/1/89 promastigotes after 24 hrs […]; assay type: functional, organism-based; conditions: MCAN/ES/89/IPZ229/1/89, 24 h
Method in brief: (§3)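 Log-phase L. infantum promastigotes (RPMI-1640, 10% FCS, 25 mM HEPES, pH 7.2, 26 °C) treated at 2×10^6 parasites/mL for 24 h. Screening used 25, 12.5 and 6.25 μM to give percent growth inhibition. Living cells measured by flow cytometry with propidium iodide exclusion. At least three independent experiments.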

THP-1 [19] = assay: Cytotoxicity against human THP1 cells assessed as live cells in neubauer chamber after 24 hrs by trypan blue assay; assay type: cell-based; conditions: THP-1, 24 h
Leishmania infantum [20] = assay: Antileishmanial activity against Leishmania infantum MCAN/ES/89/IPZ229/1/89 promastigotes assessed as growth inhibition at 25 uM after 24 hrs; assay type: functional; method in brief: as §3
Leishmania infantum [21] = assay: Antileishmanial activity against Leishmania infantum MCAN/ES/89/IPZ229/1/89 promastigotes assessed as growth inhibition at 12.5 uM after 24 hrs; assay type: functional; method in brief: as §3
Leishmania infantum [22] = assay: Antileishmanial activity against Leishmania infantum MCAN/ES/89/IPZ229/1/89 promastigotes assessed as growth inhibition at 6.25 uM after 24 hrs; assay type: functional; method in brief: as §3
THP-1 [23] = assay: Cytotoxicity against human THP1 cells infected with Leishmania infantum MCAN/ES/89/IPZ229/1/89 at 3 uM; assay type: cell-based; conditions: thp-1, 3 µM
Leishmania infantum [24] = assay: Antileishmanial activity against Leishmania infantum MCAN/ES/89/IPZ229/1/89 amastigotes expressing GFP infected in human THP1 cells assessed as parasite infected cells at 3 uM after 48 hrs by flow cytometry (reference value: 35%); assay type: functional, THP-1
Leishmania infantum [25] = assay: Antileishmanial activity against Leishmania infantum MCAN/ES/89/IPZ229/1/89 amastigotes after 24 hrs by microscopy; assay type: functional, organism-based; conditions: MCAN/ES/89/IPZ229/1/89, 24 h
Method in brief: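 Axenic L. infantum amastigotes (M199, 10% FCS, pH 5.4, 37 °C) treated in log phase at 1×10^6 parasites/mL for 24 h. Living cells counted by flow cytometry with propidium iodide exclusion, with microscopic observation by phase contrast or fluorescence. At least three independent experiments.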

Compound `Nc1ccc([Se][Se]c2ccc(N)cc2)cc1` has an Activity (Leishmania infantum [1]) of 74%, an IC50 (Jurkat [2]) of 12.1 µM and a Papp [3] of 2.29 ×10⁻⁶ cm/s. It also gave a Fa [4] of 97.6%, an Activity (Leishmania infantum [5]) of 100% and an Activity (Leishmania infantum [6]) of 100%. The Activity (THP-1 [7]) was “Non-toxic”, the Activity (THP-1 [8]) was “Non-toxic” and the Activity (THP-1 [9]) was “Non-toxic”. For the same compound, the Activity (THP-1 [10]) was “Non-toxic”, the Activity (Jurkat [11]) was “Non-toxic” and the Activity (Jurkat [12]) was “Non-toxic”. The Activity (Jurkat [13]) was “Non-toxic”, the Activity (Jurkat [14]) was “Non-toxic” and the Activity (Leishmania infantum [15]) was 9%. It also gave a selectivity ratio [16] of 24, a selectivity ratio [17] of 32 and an IC50 (Leishmania infantum [18]) of 0.96 µM. For the same compound, the IC50 (THP-1 [19]) was 14 µM, the GI (Leishmania infantum [20]) was 98% and the GI (Leishmania infantum [21]) was 97.6%. For the same compound, the GI (Leishmania infantum [22]) was 95.8% and the Activity (THP-1 [23]) was “Non-toxic”.

`CCCCCCCCCCCCCCCCCCOCC(COP(=O)([O-])OCC[N+](C)(C)C)OC` (configuration not stated) [EDELFOSINE] showed an IC50 (Jurkat [2]) of 12.2 µM, a Papp [3] of 3.94 ×10⁻⁶ cm/s and a Fa [4] of 98.4%. It also gave an Activity (Leishmania infantum [24]) of 5%, a selectivity ratio [16] of 6 and a selectivity ratio [17] of 15. For the same compound, the IC50 (Leishmania infantum [25]) was 0.82 µM, the IC50 (Leishmania infantum [18]) was 3.65 µM and the IC50 (THP-1 [19]) was 4.96 µM.
